In the library only some 2.5% were active in any assay of this set; here they are far more common.
PMI act satM6P – human PMI activators, high substrate, primary screen, biochemical, fluorescence intensity, near-saturating mannose 6-phosphate. AID 1216, 2008. coupled PMI enzyme assay, resazurin fluorescence, 20 min; hits give high values; 1 = untreated enzyme, 0 = substrate-free blank. hit rate 0.34% among 190,000. Mannose-6-phosphate isomerase (Homo sapiens), P34949. activation factor at 20 µM;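 active = activation factor of 2 or more at 20 µM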
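Test system: human phosphomannose isomerase with PGI, G6PDH, diaphorase coupling enzymes; Amount: PMI at 15 ng/mL final; Reagent: Mannose-6-phosphate 1.0 mM (near-saturating) plus 0.22 mM NADP+; Timing: 20 min, room temperature; Technique: resorufin fluorescence at Ex 544/Em 590 nm; Dosing: 20 µM single dose.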
FLuc stim CS – FLuc activators, initial screening, artefact control for FLuc-dependent activation tests, biochemical, ATPlite luminescence | ATPlite luciferase biochemical, 10 min; 0 = ATP-free wells, 1 = DMSO control | activation factor at 10 µM | 200,000 tested, under 10 active;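 active = luciferase activation factor, scaled between plate controls, of at least 2 with compound at 10 µM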
Target sequence (P08659 whole entry, looked up): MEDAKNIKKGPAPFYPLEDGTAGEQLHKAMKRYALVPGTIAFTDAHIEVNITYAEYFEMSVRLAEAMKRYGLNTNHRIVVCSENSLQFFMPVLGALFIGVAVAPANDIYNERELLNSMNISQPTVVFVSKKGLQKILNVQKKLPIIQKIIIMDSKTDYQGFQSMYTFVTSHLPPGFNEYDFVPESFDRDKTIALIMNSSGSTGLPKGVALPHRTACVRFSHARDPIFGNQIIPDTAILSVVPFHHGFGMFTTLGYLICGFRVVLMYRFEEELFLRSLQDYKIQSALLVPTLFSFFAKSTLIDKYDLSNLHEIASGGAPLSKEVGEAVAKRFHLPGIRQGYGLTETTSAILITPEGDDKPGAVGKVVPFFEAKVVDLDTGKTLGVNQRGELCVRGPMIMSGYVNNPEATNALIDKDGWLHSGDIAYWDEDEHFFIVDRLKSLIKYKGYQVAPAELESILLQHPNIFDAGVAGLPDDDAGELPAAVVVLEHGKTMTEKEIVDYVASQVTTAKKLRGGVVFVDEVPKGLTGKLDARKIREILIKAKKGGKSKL
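Assay system – cell-free luciferase reagent · Medium – PBS-based ATP solution · Dosing – test compounds dosed from 2 mM stocks in 100% DMSO · Timing – 10 min, room temperature · Technique – light output (luminescence) · Measure – luminescence gain marking luciferase activators · Controls – No-ATP low control, compound-free enzyme-plus-ATP high control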
PMI activator – activators of human PMI, primary screen, biochemical, fluorescence intensity, near-Km mannose 6-phosphate; Mannose-6-phosphate isomerase (Homo sapiens), P34949; purified human PMI, coupled resazurin fluorescence, 20 min; hits give high values; 1 = vehicle control, 0 substrate-free wells; activation factor at 20 µM; hit rate 0.005% among 190,000; AID 1214, 2008;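 active = activation factor of 2 or more at 20 µM, relative to plate controls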
FLuc inh counter – firefly luciferase enzyme inhibitors, primary screen, artefact control for luciferase-based inhibitor screens, biochemical, luminescence, ATPLite; Luciferin 4-monooxygenase (Photinus pyralis), P08659; 10 min; inhibition, % at 10 µM; hit rate 1.5% among 200,000;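 active = inhibition above about 50% when tested at 10 µM, limit read from the data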
Diaph inh CS – diaphorase inhibitors and chemical oxidizers, primary screen, counter-screen for diaphorase-coupled primary assays, biochemical, uHTS, resorufin fluorescence. diaphorase resazurin-to-resorufin fluorescence, NADH, 16 min; bacterial (C. kluyveri) enzyme, not human. inhibition, % at 20 µM. hit rate 0.69% among 190,000. AID 1217, 2008;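 active = primary screen inhibition at 20 µM above a set limit, cut at about 50% in these data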
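Test system: diaphorase enzyme from Clostridium kluyveri; amount: diaphorase at 0.14 U/mL in enzyme working solution; detection: fluorescence of resorufin formed from resazurin, Ex 544/Em 590 nm; times: reaction incubation of 16 min at room temperature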
Diaphorase act – compounds boosting diaphorase resazurin reduction – biochemical, uHTS, resorufin fluorescence, counter-screen for diaphorase-coupled primary assays, primary screen; hit rate 0.005% among 190,000; Diaphorase/resazurin coupled assay, 16 min; hits give high values; 1 = vehicle wells, 0 = NADH-free wells; activation factor at 20 µM;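 active = diaphorase activity raised at least twofold by the compound at 20 µM; inactive = activation factor below 2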
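Material: purified diaphorase enzyme from Clostridium kluyveri / Medium: HEPES pH 7.4 buffer with MgCl2 and Tween 20 / Schedule: enzyme reaction of 16 min at room temperature / Measured by: resorufin fluorescence, excitation 544 nm, emission 590 nm / Evaluation: rise in resorufin formation, marking diaphorase activation or chemical reduction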
Numbers stand for hits; 0 = inactive; - = not tested or not shown.

SMILES	PMI act satM6P	FLuc stim CS	PMI activator	FLuc inh counter	Diaph inh CS	Diaphorase act
COc1ccc(C(=O)N/N=C/c2sc3ccccc3c2O)cc1	0	0	0	0	0	0
COc1ccccc1/C=C/C(=O)Nc1ccc2c(c1)OCCO2	0	0	0	85	0	0
CCC(C)(C)C1CCC(=NNC(=S)Nc2ccccc2)CC1 (configuration not stated)	2.3	0	0	0	0	0
Cc1ccc(S(=O)(=O)n2nc(-c3ccco3)nc2N)cc1	0	0	0	0	0	0
Cc1cc(C)n2nc(SCc3nnc(SCc4ccccc4Cl)s3)nc2n1	0	0	0	0	58	0
CC[n+]1c(/C=C(/C)SC)sc2ccccc21	0	0	0	0	0	0
C=C(C)Cn1c(SCC(=O)N/N=C/c2c(O)ccc3ccccc23)nc2ccccc2c1=O	0	0	0	0	0	0
CCc1nnc(NC(=O)c2ccc(Cl)nc2)s1	0	0	0	53.1	0	0
COc1ccc(-c2nc3ccccc3n2Cc2ccccc2)cc1	0	0	0	0	0	0
COc1ccc(/C=N/NC(=O)Cc2csc(Nc3cccc(C(F)(F)F)c3)n2)cc1C	0	0	0	0	0	0
Cc1ccc(N2CC(O)(c3cccs3)[N+]3=C2CCCC3)cc1 (configuration not stated)	0	0	0	0	0	0
O=C(OCc1ccccc1Cl)c1cccnc1Cl	0	0	0	0	0	0
CCc1cc2cc(C)cc(C)c2[nH]c1=S	2.9	0	0	0	0	0
Cc1ccc(OCc2nc(-c3cccs3)no2)c([N+](=O)[O-])c1	0	0	0	60.9	0	0
Cc1ccc(C(=O)Nc2ncc(Cc3ccc(F)cc3)s2)o1	0	0	0	62	0	0
CC1(C)Oc2ccc3ccc(=O)oc3c2C(N2CCCCC2)C1O (configuration not stated)	2.1	0	0	0	0	0
O=C1CCNc2ccc(-c3ccccc3)cc21	0	0	0	0	0	0
Cc1ccc(C)c(N2CCN(C(=O)c3ccc(CSc4nc5ccncc5[nH]4)cc3)CC2)c1	0	0	0	0	0	0
O=C(O)c1ccccc1NS(=O)(=O)c1ccc(NNC(=S)Nc2ccc(OC(F)F)cc2)c([N+](=O)[O-])c1	0	0	0	0	67	0
COc1c(C(=O)NCCSC(C)(C)C)ccc2ccccc12	0	0	0	0	0	0
Cc1ccc(-c2nc(N)n(C(=O)c3ccco3)n2)cc1	0	0	0	0	0	0
CC1C(=O)NN=C1C(=O)N/N=C\C(Br)=C\c1ccccc1 (configuration not stated)	0	0	0	95	0	0
CCOC(=O)CSc1nc2c(sc(=S)n2Cc2ccco2)c(=O)n1-c1ccccc1	0	0	0	0	0	0
COCCCNC(=O)COC(=O)c1ccc(-c2nc3ccccc3s2)s1	0	0	0	0	0	0
Clc1ccc(-c2nnc(SCc3ccon3)o2)c(Cl)c1	0	0	0	77.9	0	0
SMILES	PMI act satM6P	FLuc stim CS	PMI activator	FLuc inh counter	Diaph inh CS	Diaphorase act
Cc1c(N/N=C(\C#N)C(=O)c2ccccc2)c(=O)n(-c2ccccc2)n1C	2.1	0	0	0	0	0
O=C(c1cc(-c2ccc(F)cc2)on1)N1CCCC1	0	0	0	64	0	0
O=C1C2CC=CCC2C(=O)N1c1ccc(Cc2ccncc2)cc1 (configuration not stated)	0	0	0	0	0	0
Cc1ccc2nc(-c3ccc(NS(=O)(=O)c4ccccc4)cc3)sc2c1	0	0	0	0	0	0
Cc1cc(-c2csc3nc[nH]c(=S)c23)cc(C)c1C	0	0	0	0	56	0
Cc1ccccc1NC(=O)CN1C(=O)S/C(=C\c2ccc(-c3cc(C(=O)O)ccc3C)o2)C1=O	0	0	0	0	67	0
N#Cc1c(-c2ccncc2)c2c([nH]c1=S)CCCC2	0	0	0	0	0	0
CCOC(=O)C(=NC(C)CC)NNc1cccc(C(F)(F)F)c1 (configuration not stated)	0	0	0	0	0	0
COn1c(-c2ccccc2)nc2ccc(Cl)cc21	0	0	0	0	0	0
Cc1ccc(C)c(/C=N/n2cc(-c3ccccc3)[nH]c2=S)c1	0	0	0	0	75.7	0
O=C(c1cc(-c2ccc(Cl)cc2Cl)on1)N1CCOCC1	0	0	0	73	0	0
Cc1nc2c(C(=O)NCCC(C)C)c[nH]n2c(=O)c1Cl	0	0	0	0	0	0
c1ccc(N/N=C(\Cc2nc3ccccc3[nH]2)c2ccccc2)cc1	2.9	0	0	0	0	0
CC(C)c1ccc(-c2nnc(N)s2)cc1	0	0	0	80.3	0	0
Clc1cccc(/C(Cc2nc3ccccc3[nH]2)=N\Nc2ccccc2)c1	2.5	0	0	0	0	0
Cc1ccccc1CSc1nnc2ccc(-c3ccncc3)nn12	0	0	0	0	0	0
Nc1nn(-c2ccccc2)c(N)c1N=Nc1ccc2c(c1)OCO2	0	0	0	50.8	0	0
COCCCNC(=O)CCC(=O)NNc1nc2ccccc2c2nc(C)nn12	0	0	0	0	0	0
O=C1CCNc2cc3ccccc3cc21	0	0	0	0	65.9	0
Cc1cc(C(=O)CSc2nncn2C)c(C)n1-c1ccccc1	0	0	0	68.6	0	0
Cc1ccc(/C=N/Nc2cccc3cccnc23)c(O)c1	2	0	0	60	0	0
COc1cc(C)c(Br)cc1S(=O)(=O)NCCCN1CCOCC1	0	0	0	0	0	0
C[C@H]1C[C@@H]2[C@H]([C@@H](O)C[C@@]3(C)[C@H]2CC[C@]3(O)C(=O)CO)[C@@]2(C)C=CC(=O)C=C12	0	0	0	0	0	0
CCOc1ccccc1NC(=S)NCCCn1ccnc1	0	0	0	0	0	0
CC(=O)Nc1cc2nn(-c3ccccc3)nc2cc1Cl	0	0	0	56	0	0
O=C(C1=C[C@@H]2[C@H]3C(=O)N(c4ccc(Cl)cc4)C(=O)[C@H]3[C@@H](C(=O)c3ccc(Cl)cc3)N2C=C1)c1ccccc1	0	0	0	0	0	0
O=C1Nc2cc(Cl)cnc2N2CCCC12 (configuration not stated)	0	0	0	0	0	0
COC(=O)c1sccc1NC(=O)c1ccc(OC)cc1OC	0	0	0	0	0	0
Cc1ccc(C(=O)COC(=O)C2CC(=O)N(c3nc(-c4ccccc4)cs3)C2)cc1 (configuration not stated)	0	0	0	0	0	0

High-throughput results deposited in PubChem by Sanford-Burnham Center for Chemical Genomics.
